Source: PubChem
A selection: hits, their analogues and other compounds. The true share with any hit is near 3.1%.
KCNK3 block = human KCNK3 channel inhibition, primary screen. B-score at 10 µM. CHO-KCNK3 thallium flux, FluxOR fluorescence; hits give low values. 340,000 compounds, 0.84% hits. O14649. AID 602410;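 active = B-score under library mean minus 4 SD, starting fluorescence ratio at most library mean plus 5 SD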;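 note: more negative B-score means stronger inhibition of thallium flux through KCNK3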
Target sequence (O14649 whole entry, looked up): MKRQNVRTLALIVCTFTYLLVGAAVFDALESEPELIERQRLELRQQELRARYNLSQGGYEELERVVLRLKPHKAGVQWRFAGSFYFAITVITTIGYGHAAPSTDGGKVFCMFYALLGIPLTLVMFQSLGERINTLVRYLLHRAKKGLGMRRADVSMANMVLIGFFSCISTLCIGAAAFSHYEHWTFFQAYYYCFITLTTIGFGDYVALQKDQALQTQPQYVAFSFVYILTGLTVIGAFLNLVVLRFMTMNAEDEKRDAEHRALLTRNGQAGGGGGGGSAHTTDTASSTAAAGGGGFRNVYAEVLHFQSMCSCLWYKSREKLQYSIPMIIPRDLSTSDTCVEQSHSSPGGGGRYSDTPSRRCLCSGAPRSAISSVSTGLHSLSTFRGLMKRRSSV
KCNQ1 block = inhibitors of human KCNQ1 potassium channel; CHO-K1 KCNQ1, FluxOR thallium flux fluorescence; hits give high values; B-score at 10 µM; 310,000 compounds, 1.3% hits; AID 2642; P51787;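 active = compounds whose thallium flux B-score, printed positive for inhibition, exceeds three library SD while starting fluorescence stays within three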;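 note: channel opened by potassium depolarization with thallium stimulus after 20 min compound exposure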
KCNQ1 act = potentiates or activates the human KCNQ1 potassium channel; B-score at 10 µM; CHO-K1 KCNQ1, thallium flux FluxOR fluorescence; hits give high values; 310,000 compounds, 0.35% hits; AID 2648;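 active = fluorescence ratio B-score, a plate-corrected score, at least three library SD, with initial intensity B-score within 5 SD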
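System: Stable KCNQ1 CHO-K1 line | Incubation: 90 min dye loading and 20 min compound exposure, both at room temperature | Measure: Ratio B score | Medium: Assay buffer for compound exposure, DMSO matched across wells | Compound dosing: Single-concentration screen | Probe or stimulus: K+/Tl+ depolarizing stimulus | Measured by: Kinetic FluxOR fluorescence, 10 s baseline plus 110 s post-stimulus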
KCNK9 block = human KCNK9 channel inhibition. 310,000 compounds, 1.2% hits. B-score at 10 µM. Q9NPC2. HEK293 KCNK9, FluxOR thallium flux fluorescence; hits give low values;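 active = ratio B-score over 3 SD below the library mean, with starting fluorescence within 5 SD of its mean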;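 note: negative B-score means less thallium flux so channel inhibition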
Target sequence (Q9NPC2 whole entry, looked up): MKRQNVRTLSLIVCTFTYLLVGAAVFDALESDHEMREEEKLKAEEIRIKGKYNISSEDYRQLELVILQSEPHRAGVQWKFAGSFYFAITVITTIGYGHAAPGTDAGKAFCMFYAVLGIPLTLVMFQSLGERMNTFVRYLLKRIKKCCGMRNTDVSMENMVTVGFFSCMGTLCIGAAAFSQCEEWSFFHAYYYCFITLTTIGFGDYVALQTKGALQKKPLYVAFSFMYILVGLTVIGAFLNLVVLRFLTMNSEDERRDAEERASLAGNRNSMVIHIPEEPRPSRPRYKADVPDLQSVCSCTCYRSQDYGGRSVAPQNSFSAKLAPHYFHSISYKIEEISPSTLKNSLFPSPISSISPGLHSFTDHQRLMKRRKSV
hERG protect = compounds protecting human hERG from proarrhythmic drug block; 310,000 compounds, 0.51% hits; AID 1511; CHO-hERG, FluxOR thallium flux, dofetilide IC70 present; Q12809; activation (rescue from dofetilide block), less the hit threshold, % at 10 µM;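 active = activation above the mean of controls blocked by dofetilide plus 5 SD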;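 note: thallium influx through hERG after potassium depolarization seen as dye fluorescence rise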
KCNK9 inh conf = confirmation of human KCNK9 potassium channel inhibitors; inhibition, % at 10 µM; 4,900 compounds, 43% hits; shares compounds with KCNK9 block; HEK293 KCNK9 cells, FluxOR thallium flux fluorescence;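 active = thallium signal inhibited by more than 5 SD of the compound-free buffer control wells, on both duplicate plates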
Kir21 sel = mouse Kir2.1 off-target activity of KCNK9 modulators | AID 492993 | inhibition, % at 10 µM | Kir2.1 cells, FluxOR thallium flux fluorescence | shares compounds with KCNK9 block | 4,900 compounds, 4% hits;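 active = thallium signal drop more than 5 SD beyond the mean of the no-compound control wells, seen in both duplicate plates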;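 note: signal is fluorescence rise after thallium addition divided by baseline fluorescence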
KCNK9 uninduced = second check of KCNK9 modulator effects in non-induced HEK293 cells | AID 492997 | 4,900 compounds, 40% hits | inhibition, % at 10 µM | FluxOR thallium flux | shares compounds with KCNK9 block;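 active = thallium signal drop beyond 5 SD of the untreated control mean, on both duplicate plates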
KCNK3 confirm = confirmation of human KCNK3 two-pore domain potassium channel inhibitors | shares compounds with KCNK3 block | CHO-KCNK3 thallium flux, FluxOR fluorescence; 0% buffer, 100% carvedilol maximal block | ratio percent of control, % at 10 µM | 2,400 compounds, 99% hits;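 active = ratio percent of control, averaged over triplicates, above buffer control mean plus 5 SD, cut at about 64% in these data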;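 note: ratio is the fluorescence rise from min to max over baseline after thallium stimulus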
KCNK3 uninduced = counter-screen for KCNK3 inhibitors: effect in non-induced cells | shares compounds with KCNK3 block | non-induced KCNK3 parental cells, FluxOR thallium flux; hits give low values | thallium flux ratio (lower = more inhibition) at 10 µM | 2,400 compounds, 40% hits;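 active = thallium flux ratio, averaged over three wells, more than 5 SD below the buffer control mean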;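 note: host cells are CHO cells without KCNK3 induction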
Hits are given with their value; i = inactive; nt = not tested or not shown.

SMILES | KCNK3 block | KCNQ1 block | KCNQ1 act | KCNK9 block | hERG protect | KCNK9 inh conf | Kir21 sel | KCNK9 uninduced | KCNK3 confirm | KCNK3 uninduced
CCn1cnc2c1c(=O)n(CC(=O)N1CCc3ccccc31)c(=O)n2Cc1ccccc1 | i | i | i | i | i | nt | nt | nt | nt | nt
CCOC(=O)COc1c(OC)cc(Cl)cc1C1Nc2ccccc2C(=O)N1c1ccccc1 (stereo not drawn) | -11.3 | i | i | -10.5 | i | 55.5% | i | 36.0% | 107.0 | 0.136
COc1ccc(OC)c(S(=O)(=O)N2CCN(c3ccccc3)CC2)c1 | i | i | i | i | i | nt | nt | nt | nt | nt
COc1ccc(/C=N/NC(=O)c2ccoc2C)cc1COc1c(C)cccc1C | -12.8 | 12 | i | -11.4 | i | 47.5% | i | i | 113.0 | 0.138
O=c1[nH]c(-c2ccc(Cl)cc2)cs1 | i | i | i | i | i | nt | nt | nt | nt | nt
CCC(O)(Cc1ccccn1)Cc1ccccn1 | i | nt | nt | nt | nt | nt | nt | nt | nt | nt
COC(=O)c1cc2sccc2n1Cc1nc(-c2ccc(Cl)cc2)oc1C | i | i | i | i | i | nt | nt | nt | nt | nt
COc1cc(OC)c(OC)cc1CN1CCCC(C(=O)c2ccccc2SC)C1 (stereo not drawn) | i | i | i | i | i | i | i | i | nt | nt
CCc1cc2c(=O)n(Cc3ccco3)c(SCC(=O)NCC3CCCO3)nc2s1 (stereo not drawn) | i | i | i | i | i | nt | nt | nt | nt | nt
CC(C)c1ccccc1NC(=O)COC(=O)c1c2c(nc3ccccc13)CCN(Cc1ccccc1)C2 | -9.7 | i | i | -12 | i | 66% | i | i | 132 | 0.14
Cc1ccc(S(=O)(=O)n2nc(OC(=O)c3ccccc3C)cc2N)cc1 | -14.7 | i | i | -17.9 | i | 69.5% | i | 74.5% | 116.7 | i
CC(C)=CCC/C(C)=C/COc1ccc2ccc(=O)oc2c1 | -9.2 | i | i | -19.3 | i | 68.5% | i | 46.5% | 93.0 | i
CCCCCOC(=O)c1ccc(NC(=O)c2ccco2)cc1 | i | i | i | -12 | i | 49.0% | i | i | 123.0 | 0.149
Cc1c(Cl)cccc1NC(=O)N1CCCN(c2nc(-c3ccccc3)ns2)CC1 | i | i | i | i | i | nt | nt | nt | nt | nt
O=C(CCc1nnc(-c2ccc3c(c2)OCO3)o1)NC(c1cccnc1)C(F)(F)F (stereo not drawn) | i | i | i | i | i | nt | nt | nt | nt | nt
Cc1oc(/N=C/c2ccc(O)cc2O)c(C#N)c1C | i | i | i | i | i | nt | nt | nt | nt | nt
Cc1cccc(NC(=O)C2C(c3ccccc3)C2(Cl)Cl)c1 (stereo not drawn) | i | i | i | i | i | i | i | i | nt | nt
COC(=O)C1=C(C)N=C2SC(C)C(=O)N2C1c1cccc(F)c1 (stereo not drawn) | -11.7 | i | i | -13.4 | i | 73.5% | i | 49.5% | 101.7 | i
COc1ccccc1C(=O)Nc1ccc(C(=O)c2ccccc2)cc1 | -13 | i | i | -12 | i | 61% | i | i | 127 | 0.13
CCCCn1c(SCC(=O)N2CCOCC2)nnc1-c1ccoc1C | i | i | i | i | i | nt | nt | nt | nt | nt
O=C1C(C=NCCCN2CCCC2=O)=C(O)c2ccccc21 | i | i | i | i | i | nt | nt | nt | nt | nt
CCCC(=O)Nc1ccc(Cl)c(NC(=O)C(C)(C)C)c1 | i | i | i | i | i | nt | nt | nt | nt | nt
CC(=O)N(CCC(c1ccccc1)c1ccco1)Cc1cccs1 (stereo not drawn) | -10.5 | i | i | -11.8 | i | 56.0% | i | 30.5% | 93.7 | i
Cc1cccn2cc(CSc3nnc(Nc4ccc(C(C)C)cc4)s3)nc12 | i | i | i | i | i | i | i | i | nt | nt
COc1cccc(C(=O)Nc2nc(-c3ccc4c(c3)OCO4)cs2)c1 | -10.4 | i | i | -8.99 | i | 26.0% | i | 25.5% | 121.3 | 0.136
SMILES | KCNK3 block | KCNQ1 block | KCNQ1 act | KCNK9 block | hERG protect | KCNK9 inh conf | Kir21 sel | KCNK9 uninduced | KCNK3 confirm | KCNK3 uninduced
O=C(Nc1ccc(F)cc1)C1CCC(N2C(=O)c3ccccc3C2=O)CC1 (stereo not drawn) | i | i | i | i | i | nt | nt | nt | nt | nt
CCCN(CCC)c1ccc(CC(=O)NC(C)Cc2ccccc2)cc1 (stereo not drawn) | i | i | i | i | i | i | i | i | nt | nt
Cc1ccc2c(Cl)c(C)c(N3CCOCC3)nc2n1 | i | nt | nt | nt | nt | nt | nt | nt | nt | nt
CC(C)(C)c1ccc(CSc2nnc(-c3ccccn3)n2Cc2ccco2)cc1 | i | i | i | -11 | i | 66% | 42% | 40% | 126 | 0.14
Clc1ccc(OCCSc2ncccn2)c2ccccc12 | i | i | i | -8.41 | i | i | i | 49.5% | 105.7 | i
CC(C)C[C@H]1CN=C(Nc2ccccc2)N1CCCC1CCCC1 | i | i | i | i | i | nt | nt | nt | nt | nt
CC(CCc1ccco1)NC(=O)c1cc2c(-c3ccccc3F)nn(C)c2s1 (stereo not drawn) | -12.6 | i | i | -8.41 | i | 28.0% | i | i | 119.7 | 0.135
Cn1c(Oc2ccccc2)c(C=O)c2ccccc21 | i | i | i | i | i | nt | nt | nt | nt | nt
CC1CN(c2cc(-c3ccccc3)c3ccccc3n2)CC(C)O1 (stereo not drawn) | i | i | i | i | i | i | i | i | nt | nt
CN(CCOc1ccc(Cl)cc1)Cc1cccc(S(=O)(=O)N(C)C)c1 | -9.17 | i | i | -9.72 | i | 45.0% | i | 51.5% | 103.0 | i
O=C(CCCn1c(=O)oc2ccccc21)NNC(=O)COc1ccc(F)cc1 | i | nt | nt | nt | nt | nt | nt | nt | nt | nt
O=C(NCc1ccco1)/C(=C\c1cccnc1)NC(=O)c1ccccc1F | i | i | i | i | i | nt | nt | nt | nt | nt
Cn1c(=O)c(=O)n(C)c2cc(S(=O)(=O)N3CCC(Cc4ccccc4)CC3)ccc21 | i | i | i | i | i | nt | nt | nt | nt | nt
Cc1ccc(S(=O)(=O)N2CCN(C(=O)Cn3c(=O)oc4ccccc43)CC2)c(C)c1 | i | nt | nt | nt | nt | nt | nt | nt | nt | nt
Cc1ccc(C(C)C)cc1S(=O)(=O)Nc1cccnc1 | i | i | i | i | i | nt | nt | nt | nt | nt
O=C(OCCN1C(=O)c2ccccc2C1=O)c1cc(S(=O)(=O)N2CCOCC2)ccc1F | i | i | i | i | i | nt | nt | nt | nt | nt
COC(=O)C1=C(C)NC(C)=C(C(=O)OC)C1c1ccc(-c2cc(Cl)ccc2Cl)o1 | -9.7 | i | i | -9.5 | i | 38% | i | 40% | 127 | i
